Measurements from ChEMBL document CHEMBL4177644, “Design, synthesis and biological activity of 3-pyrazine-2-yl-oxazolidin-2-ones as novel, potent and selective inhibitors of mutant isocitrate dehydrogenase 1” (Bioorg Med Chem, 2017).

Assays:
HEK-293T [1] = test: Cytotoxicity against HEK293T cells harboring WT-IDH1 at 10 uM after 72 hrs by CellTiter-Glo assay; type: cell-based; details: human
Summary of the method: (§1)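 HEK-293T cells stably carrying IDH1 wild-type (pMXs-IDH1wt-IRES-BsdR, blasticidin-selected), 10 000 cells per well in DMEM with 10% FCS, 37 °C, 5% CO2. Compound added at the stated concentration for 72 h. Viability read by CellTiter-Glo luminescence.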

HEK-293T [2] = test: Cytotoxicity against HEK293T cells harboring WT-IDH1 at 50 uM after 72 hrs by CellTiter-Glo assay; type: cell-based; details: human; summary of the method: as §1
[3] = tested on: Isocitrate dehydrogenase [NADP] cytoplasmic (Homo sapiens), O75874 [R132C]; test: Inhibition of IDH1 R132C mutant (unknown origin) expressed in HEK293T cells assessed as reduction in D-2-HG levels at 50 uM after 72 hrs relative to control; values are per cent of control
Isocitrate dehydrogenase [NADP] cytoplasmic (Homo sapiens), O75874 [R132C], sequence (O75874 whole entry R132C): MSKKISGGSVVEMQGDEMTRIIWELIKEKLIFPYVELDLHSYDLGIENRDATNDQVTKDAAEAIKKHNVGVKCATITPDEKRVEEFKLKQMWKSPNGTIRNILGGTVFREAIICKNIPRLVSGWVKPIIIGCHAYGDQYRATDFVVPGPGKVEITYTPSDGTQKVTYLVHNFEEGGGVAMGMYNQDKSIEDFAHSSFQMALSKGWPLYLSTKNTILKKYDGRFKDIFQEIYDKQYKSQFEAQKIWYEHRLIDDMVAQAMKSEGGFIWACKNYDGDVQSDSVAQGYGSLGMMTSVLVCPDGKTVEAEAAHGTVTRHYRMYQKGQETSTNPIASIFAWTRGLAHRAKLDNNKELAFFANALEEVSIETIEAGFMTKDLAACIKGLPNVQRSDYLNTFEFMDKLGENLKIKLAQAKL

[4] = tested on: Isocitrate dehydrogenase [NADP] cytoplasmic (Homo sapiens), O75874 [R132H]; test: Inhibition of IDH1 R132H mutant (unknown origin) expressed in HEK293T cells assessed as reduction in D-2-HG levels at 10 uM after 72 hrs relative to control; values are per cent of control
Isocitrate dehydrogenase [NADP] cytoplasmic (Homo sapiens), O75874 [R132H], sequence (O75874 whole entry R132H): as the sequence (O75874 whole entry R132C) above, with C132H counted along it

[5] = tested on: Isocitrate dehydrogenase [NADP] cytoplasmic (Homo sapiens), O75874 [R132H]; test: Inhibition of IDH1 R132H mutant (unknown origin) expressed in HEK293T cells assessed as reduction in D-2-HG levels at 50 uM after 72 hrs relative to control; values are per cent of control
[6] = tested on: Isocitrate dehydrogenase [NADP] cytoplasmic (Homo sapiens), O75874 [R132C]; test: Inhibition of IDH1 R132C mutant (unknown origin) expressed in HEK293T cells assessed as reduction in D-2-HG levels at 10 uM after 72 hrs relative to control; values are per cent of control
[7] = Permeability of compound at 25 ug/ml after 18 hrs by PAMPA-BBB assay; type: ADME; details: read-out: Peff
Summary of the method: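 PAMPA-BBB with porcine polar brain lipid (20 mg/mL, 4 µL per filter). DMSO stock 5 mg/ml diluted in PBS to 25 ug/ml final, 300 uL in donor, 150 µL PBS in acceptor. Sandwich left 18 h at room temperature. Acceptor and reference concentrations read by UV plate reader, Pe calculated by formula. Mean ± SD of three independent experiments.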

[8] = Cytotoxicity against HEK293T cells harboring WT-IDH1 assessed as cell survival at 10 uM after 72 hrs by CellTiter-Glo assay relative to control; type: cell-based, HEK-293T; details: human, read-out: Survival
Summary of the method: (§2)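 HEK293 cells stably expressing wild-type IDH1 (cDNA in pMXs-GW-IRES-BsdR, transfected with FuGene HD, selected with blasticidin S), grown in DMEM with 10% fetal calf serum and 1% penicillin/streptomycin at 37 °C, 5% CO2. Seeded at 10 000 cells/well in 96-well plates, treated with compound for 72 h; viability read by CellTiter-Glo luminescence.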

[9] = Cytotoxicity against HEK293T cells harboring WT-IDH1 assessed as cell survival at 50 uM after 72 hrs by CellTiter-Glo assay relative to control; type: cell-based, HEK-293T; details: human, read-out: Survival; summary of the method: as §2

residual activity [3] [%]	residual activity [4] [%]	residual activity [5] [%]	residual activity [6] [%]	Structure (SMILES)	Activity (HEK-293T [1])	Activity (HEK-293T [2])	Papp at 18 h, 25 ug/ml [7] [×10⁻⁶ cm/s]	viability at 72 h, 10 µM [8] [%]	viability at 72 h, 50 µM [9] [%]
73.9	85.4	39.5	71.3	CC(C)[C@H]1COC(=O)N1c1cncc(N[C@@H](C)c2ccc(-c3ccc4ccccc4c3)cc2)n1	Non-Toxic				
29.7	33.9	24.7		CC(C)[C@H]1COC(=O)N1c1ccnc(N[C@@H](C)c2ccc(-c3ccccn3)cc2)n1	Non-Toxic				
50.6	97.2	34.7	116	CC(C)[C@H]1COC(=O)N1c1cncc(N[C@@H](C)c2ccc(-c3cccc(F)c3)cc2)n1	Non-Toxic				
51.7	47.7	31.9	51.3	COc1ccc(-c2ccc([C@H](C)Nc3cncc(N4C(=O)OC[C@@H]4C(C)C)n3)cc2)cc1	Non-Toxic				
29.1	39.2	28.3	44.6	Cc1ccccc1-c1ccc([C@H](C)Nc2cncc(N3C(=O)OC[C@@H]3C(C)C)n2)cc1	Non-Toxic				
54.8	70.5	38.7	74.9	Cc1ccc(-c2ccc([C@H](C)Nc3cncc(N4C(=O)OC[C@@H]4C(C)C)n3)cc2)cc1	Non-Toxic				

The next lines start with the molecule.

Structure (SMILES)	residual activity [3] [%]	residual activity [4] [%]	residual activity [5] [%]	residual activity [6] [%]	Activity (HEK-293T [1])	Activity (HEK-293T [2])	Papp at 18 h, 25 ug/ml [7] [×10⁻⁶ cm/s]	viability at 72 h, 10 µM [8] [%]	viability at 72 h, 50 µM [9] [%]
Cc1noc(C)c1-c1ccc([C@H](C)Nc2cncc(N3C(=O)OC[C@@H]3C(C)C)n2)cc1	30.2	47.9	21.5	54.1	Non-Toxic	Toxic			
CC(C)[C@H]1COC(=O)N1c1cncc(N[C@@H](C)c2ccc(-c3ccc(C(F)(F)F)cc3)cc2)n1	27.4	28	30.7	39.9	Non-Toxic	Toxic			
CC(C)[C@H]1COC(=O)N1c1cncc(N[C@@H](C)c2ccc(-c3ccccc3F)cc2)n1	44.1	78.4	28	89.9	Non-Toxic				
CNCCCN1c2ccccc2CCc2ccccc21 [DESIPRAMINE]							8.82		
CC(C)[C@H]1COC(=O)N1c1cncc(N[C@@H](C)c2ccc(-c3ccc(F)cc3)cc2)n1	51.3	34.3	33	39	Non-Toxic	Toxic			
COc1cccc(-c2ccc([C@H](C)Nc3cncc(N4C(=O)OC[C@@H]4C(C)C)n3)cc2)c1	41.7	59.8	33.9	86	Non-Toxic				
CC(C)[C@H]1COC(=O)N1c1cncc(N[C@@H](C)c2ccc(-c3ccccc3)cc2)n1	108	50	38.8	50.4	Non-Toxic				
Cc1cccc(-c2ccc([C@H](C)Nc3cncc(N4C(=O)OC[C@@H]4C(C)C)n3)cc2)c1	29.7	49.7	28.5	51.1	Non-Toxic				
COc1ccccc1-c1ccc([C@H](C)Nc2cncc(N3C(=O)OC[C@@H]3C(C)C)n2)cc1	28.2	31.9	24.6	40.6	Non-Toxic		6.65	89.8	74.5
